Laboratory results published in ChEMBL document CHEMBL4004807 (J Med Chem, 2017).
Calls of active or inactive are those of the source. No cut-off for these calls is given here.

Tests used:
[1] = system: Rattus norvegicus; assay: AUC (0 to infinity) in Sprague-Dawley rat at 10 mg/kg, po; assay type: ADME, organism-based; design: dose 10 mg/kg, route oral, time infinity; conditions: in vivo
Summary of the method: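 Sprague-Dawley rats, single oral dose of 10.0 mg/kg; AUC0-inf from plasma concentrations.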

[2] = Total clearance in Sprague-Dawley rat plasma at 2 mg/kg, iv or 10 mg/kg, po; assay type: ADME, organism-based
[3] = biological target: T1, Prostacyclin receptor (Homo sapiens, UniProt P43119); assay: Ratio of IC50 for IP receptor in human primary platelets to EC50 for recombinant human IP receptor expressed in CHO-K1 cells; assay type: cell-based
T1 sequence (P43119 whole entry): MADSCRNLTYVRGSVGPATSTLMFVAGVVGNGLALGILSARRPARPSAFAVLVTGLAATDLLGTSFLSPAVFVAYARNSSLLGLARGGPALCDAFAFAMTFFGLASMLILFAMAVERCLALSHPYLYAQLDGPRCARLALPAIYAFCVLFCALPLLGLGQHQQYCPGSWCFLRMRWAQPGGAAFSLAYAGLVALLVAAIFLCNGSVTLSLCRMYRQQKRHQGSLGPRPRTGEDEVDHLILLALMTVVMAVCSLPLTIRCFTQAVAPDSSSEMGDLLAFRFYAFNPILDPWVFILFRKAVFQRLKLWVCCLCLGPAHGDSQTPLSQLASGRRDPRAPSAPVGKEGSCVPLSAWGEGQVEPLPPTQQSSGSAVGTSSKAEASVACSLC

[4] = Volume of distribution at steady state in Sprague-Dawley rat at 2 mg/kg, iv or 10 mg/kg, po; assay type: ADME, organism-based; conditions: in vivo
[5] = Selectivity ratio of EC50 for recombinant rat IP receptor expressed in CHO-K1 cells to EC50 for recombinant human IP receptor expressed in CHO-K1 cells; assay type: cell-based
[6] = biological target: T1, Prostacyclin receptor; assay: Agonist activity at IP receptor in PAH patient-derived primary pulmonary arterial smooth muscle cells assessed as induction of cAMP levels after 1 hr by HTRF method; assay type: functional
[7] = system: Plasma; assay: Drug level in bile-duct cannulated rat plasma treated with 2-(((1r,4r)-4-(((4-chlorophenyl)(phenyl)carbamoyloxy)methyl)cyclohexyl)methoxy)acetic acid; assay type: ADME, cell-free
[8] = biological target: Prostacyclin receptor (Rattus norvegicus, UniProt P43253); assay: Agonist activity at recombinant rat IP receptor expressed in CHO-K1 cells assessed as increase in intracellular cAMP level after 1 hr incubation by HTRF method; assay type: functional, cell-based
Prostacyclin receptor (Rattus norvegicus, UniProt P43253), sequence (P43253 whole entry): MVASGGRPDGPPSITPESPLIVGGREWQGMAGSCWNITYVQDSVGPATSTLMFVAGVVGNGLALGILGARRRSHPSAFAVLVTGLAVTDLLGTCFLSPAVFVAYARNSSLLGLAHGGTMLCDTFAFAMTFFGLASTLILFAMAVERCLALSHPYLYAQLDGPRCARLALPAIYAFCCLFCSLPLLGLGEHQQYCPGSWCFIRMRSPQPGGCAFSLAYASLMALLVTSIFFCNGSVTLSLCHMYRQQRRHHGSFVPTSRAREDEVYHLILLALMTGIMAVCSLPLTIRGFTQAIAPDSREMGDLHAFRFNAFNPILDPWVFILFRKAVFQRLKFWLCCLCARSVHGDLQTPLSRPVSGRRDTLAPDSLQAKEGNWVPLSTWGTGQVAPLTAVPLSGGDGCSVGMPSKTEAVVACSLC
Summary of the method: (§1)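 CHO-K1 clonal lines stably expressing IP at minimal levels; cells in PBS with 1 mM IBMX and 0.2% BSA, 200 000 cells/mL. 10-point, 5-fold DMSO serial dilution, top 10 μM; 1 h at room temperature, then HTRF cAMP-D2 and cryptate reagents in lysis buffer, 1 h, time-resolved fluorescence.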

[9] = biological target: T1, Prostacyclin receptor; assay: Agonist activity at recombinant human IP receptor expressed in CHO-K1 cells assessed as increase in intracellular cAMP level after 1 hr incubation by HTRF method; assay type: functional, cell-based; summary of the method: as §1
[10] = biological target: T2, Prostaglandin D2 receptor (Homo sapiens, UniProt Q13258); assay: Agonist activity at recombinant human DP1 receptor expressed in CHO-K1 cells assessed as increase in intracellular cAMP level after 1 hr incubation by HTRF method; assay type: functional, cell-based
T2 sequence (Q13258 whole entry): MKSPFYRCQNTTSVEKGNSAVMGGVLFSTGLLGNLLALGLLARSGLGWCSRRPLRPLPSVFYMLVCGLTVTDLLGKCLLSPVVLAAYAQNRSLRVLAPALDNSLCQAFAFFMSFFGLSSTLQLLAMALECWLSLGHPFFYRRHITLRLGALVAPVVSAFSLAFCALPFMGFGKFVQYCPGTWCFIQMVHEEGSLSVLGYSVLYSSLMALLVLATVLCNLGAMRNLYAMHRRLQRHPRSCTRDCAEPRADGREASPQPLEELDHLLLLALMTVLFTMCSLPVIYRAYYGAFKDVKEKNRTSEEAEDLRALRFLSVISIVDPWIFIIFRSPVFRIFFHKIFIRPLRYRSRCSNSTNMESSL
Summary of the method: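 CHO-K1 clonal line stably expressing DP1 at minimal level; HTRF cAMP assay, 1 h incubation at room temperature, time-resolved fluorescence read-out.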

[11] = biological target: Prostaglandin E2 receptor EP2 subtype (Homo sapiens) (UniProt P43116); assay: Agonist activity at recombinant human EP2 receptor expressed in CHO-K1 cells assessed as increase in intracellular cAMP level up to 10 uM after 1 hr incubation by HTRF method; assay type: functional, cell-based
Prostaglandin E2 receptor EP2 subtype (Homo sapiens), sequence (P43116 whole entry): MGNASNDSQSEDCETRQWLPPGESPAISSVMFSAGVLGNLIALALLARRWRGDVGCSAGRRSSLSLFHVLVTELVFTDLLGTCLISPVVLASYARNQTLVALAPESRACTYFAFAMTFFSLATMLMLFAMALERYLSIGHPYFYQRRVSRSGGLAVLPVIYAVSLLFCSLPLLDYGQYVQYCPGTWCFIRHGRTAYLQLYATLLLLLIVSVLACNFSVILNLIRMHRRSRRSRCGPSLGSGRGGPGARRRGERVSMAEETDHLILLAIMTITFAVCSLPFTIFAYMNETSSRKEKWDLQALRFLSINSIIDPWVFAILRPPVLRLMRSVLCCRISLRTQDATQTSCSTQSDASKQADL

[12] = biological target: T3, Prostaglandin E2 receptor EP3 subtype (Homo sapiens, UniProt P43115); assay: Agonist activity at recombinant human EP3v6 receptor expressed in melanophores assessed as induction of pigment redistribution up to 10 uM after 90 mins; conditions: 1.5 h
T3 sequence (P43115 whole entry): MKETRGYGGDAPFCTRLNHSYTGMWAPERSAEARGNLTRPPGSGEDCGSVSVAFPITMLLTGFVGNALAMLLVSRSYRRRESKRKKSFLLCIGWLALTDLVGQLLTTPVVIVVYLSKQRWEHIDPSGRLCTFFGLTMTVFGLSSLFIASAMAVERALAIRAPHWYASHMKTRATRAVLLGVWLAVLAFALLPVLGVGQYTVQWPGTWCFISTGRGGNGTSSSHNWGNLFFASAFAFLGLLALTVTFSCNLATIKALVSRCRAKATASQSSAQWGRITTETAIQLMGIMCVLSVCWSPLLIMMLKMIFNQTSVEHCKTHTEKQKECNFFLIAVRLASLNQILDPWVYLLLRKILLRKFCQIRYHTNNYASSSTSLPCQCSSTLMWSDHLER
Summary of the method: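 Melanophores electroporated with 20 μg human EP3v6 plasmid per 400 μL cells, grown 48 h at 27 °C. Assay buffer 0.7× PBS pH 7.3 with 20 nM melatonin to aggregate pigment, 90 min at room temperature, 650 nm baseline; compounds added (10-point, 5-fold dilutions, top 10 μM final), 90 min room temperature, absorbance reread.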

[13] = biological target: Prostaglandin E2 receptor EP4 subtype (Homo sapiens) (UniProt P35408); assay: Agonist activity at recombinant human EP4 receptor expressed in CHO-K1 cells assessed as increase in intracellular cAMP level up to 10 uM after 1 hr incubation by HTRF method; assay type: functional, cell-based
Prostaglandin E2 receptor EP4 subtype (Homo sapiens), sequence (P35408 whole entry): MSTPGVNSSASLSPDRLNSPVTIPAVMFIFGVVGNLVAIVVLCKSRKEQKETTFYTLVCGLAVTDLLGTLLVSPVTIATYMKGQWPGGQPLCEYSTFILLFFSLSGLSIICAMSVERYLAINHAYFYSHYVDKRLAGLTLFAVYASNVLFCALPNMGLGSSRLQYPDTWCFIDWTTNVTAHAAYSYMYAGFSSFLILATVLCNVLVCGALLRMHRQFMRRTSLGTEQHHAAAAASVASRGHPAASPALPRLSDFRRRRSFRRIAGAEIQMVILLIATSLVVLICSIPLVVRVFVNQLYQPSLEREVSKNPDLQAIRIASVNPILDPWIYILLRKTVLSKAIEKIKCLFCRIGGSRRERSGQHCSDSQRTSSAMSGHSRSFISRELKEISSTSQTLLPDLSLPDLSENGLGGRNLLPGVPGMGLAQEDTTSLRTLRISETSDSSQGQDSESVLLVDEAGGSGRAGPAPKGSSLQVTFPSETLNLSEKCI

[14] = system: Rattus norvegicus; assay: Inhibition of right ventricle hypertrophic response in Sprague-Dawley rat monocrotaline model of pulmonary arterial hypertension assessed as reduction of MCT-induced increase in ratio of right ventricular weight to left ventricle plus septum weight administered via oral gavage twice daily for 21 consecutive days starting 24 hrs after monocrotaline challenge; assay type: functional
Summary of the method: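 Male rats given 60 mg/kg monocrotaline sc on day 1 (sham: saline) under 30 mg/kg ip pentobarbital; from next day for 20 days dosed by oral gavage twice daily at 10 or 30 mg/kg in 20% HPBCD in saline (vehicle control). Day 21: RV/(LV+S) weights; mPAP via catheter under 60 mg/kg pentobarbital (30 mg/kg group, n = 5); H&E lung sections, 5 animals/group.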

## COc1ccc(N(C(=O)OC[C@H]2CC[C@H](COCC(=O)O)CC2)c2ccccc2)cc1
[1]
  AUC: 3400 ng·h/mL
[2]
  clearance: 56.7 mL/min/kg
[3]
  Ratio IC50/EC50: 2 to 10
[4]
  Vd: 0.71 L/kg
[5]
  Ratio EC50: 10 to 30

## CC(C)N(CCCCOCC(=O)O)c1cnc(-c2ccccc2)c(-c2ccccc2)n1
[6]
  Activity: Active

## O=C(O)COC[C@H]1CC[C@H](COC(=O)N(c2ccccc2)c2ccc(F)c(F)c2)CC1
[1]
  AUC: 4500 ng·h/mL
[2]
  clearance: 10 mL/min/kg
[3]
  Ratio IC50/EC50: 2 to 10
[4]
  Vd: 1.1 L/kg
[5]
  Ratio EC50: 10 to 30

## O=C(O)COC[C@H]1CC[C@H](COC(=O)N(c2ccccc2)c2ccc(F)cc2)CC1
[1]
  AUC: 7900 ng·h/mL
[2]
  clearance: 30 mL/min/kg
[3]
  Ratio IC50/EC50: 2 to 10
[4]
  Vd: 6.2 L/kg
[5]
  Ratio EC50: 10 to 30

## O=C(O)COC[C@H]1CC[C@H](COC(=O)N(c2ccc(F)cc2)c2cccc(F)c2)CC1
[3]
  Ratio IC50/EC50: 2 to 10
[5]
  Ratio EC50: 10 to 30

## O=C(COC[C@H]1CC[C@H](COC(=O)N(c2ccc(O)cc2)c2ccc(Cl)cc2)CC1)NCCS(=O)(=O)O
[7]
  Drug metabolism: Metabolite_Detected

## O=C(O)COC[C@H]1CC[C@H](COC(=O)N(c2ccccc2)c2ccc(F)c(Cl)c2)CC1
[3]
  Ratio IC50/EC50: 2 to 10
[5]
  Ratio EC50: 10 to 30

## O=C(O)COC[C@H]1CC[C@H](COC(=O)N(c2cccc(F)c2)c2ccc(Cl)c(F)c2)CC1
[3]
  Ratio IC50/EC50: 2 to 10
[5]
  Ratio EC50: 10 to 30

## O=C(O)COC[C@H]1CC[C@H](COC(=O)N(c2ccc(F)cc2)c2ccc(F)cc2)CC1
[3]
  Ratio IC50/EC50: 2 to 10
[5]
  Ratio EC50: 10 to 30

## CC(C)N(CCCCOCC(=O)NS(C)(=O)=O)c1cnc(-c2ccccc2)c(-c2ccccc2)n1 [SELEXIPAG]
[8]
  EC50: 200 nM
[3]
  Ratio IC50/EC50: 2 to 10
[9]
  EC50: 6 nM
[5]
  Ratio EC50: 10 to 30
[10]
  EC50: 100 nM

## O=C(O)COC[C@H]1CC[C@H](COC(=O)N(c2ccccc2)c2cccc(F)c2)CC1
[11]
  Activity: inactive
[1]
  AUC: 7900 ng·h/mL
[6]
  Activity: Active
[12]
  Activity: Active
[2]
  clearance: 20 mL/min/kg
[13]
  Activity: inactive
[3]
  Ratio IC50/EC50: 2 to 10
[14]
  inhibition: Dose-dependent effect
[4]
  Vd: 2.74 L/kg
[5]
  Ratio EC50: 10 to 30

## CC#CCC(C)[C@H](O)/C=C/[C@@H]1[C@H]2C/C(=C/CCCC(=O)O)C[C@H]2C[C@H]1O (stereo partly specified) [ILOPROST]
[12]
  Activity: Active
